Structures are written as SMILES. A value given as a limit tells only on which side of the number the result lay.

The target of assay [1] is Epidermal growth factor receptor (Homo sapiens, UniProt P00533). Put plainly: Inhibition of EGFR (unknown origin) using poly(Glu,Tyr) as substrate after 30 mins by HTRF assay. The gist of the method:
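HTRF kinase assay with purified kinase protein on precoated poly(Glu,Tyr) 4:1 substrate (20 µg/mL). Buffer was 50 mM HEPES pH 7.0 with DTT, MgCl2, MnCl2 and 0.1% NaN3, plus ATP added from a 10 mM solution. Compounds were in 1% DMSO. Reaction ran 30 min at 25 °C and was stopped with Streptavidin-XL665 and TK antibody-cryptate. Read at 320/615 nm; % inhibition from max/min controls, IC50 from inhibition curves.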
(In TR-FRET formats the signal depends on donor and acceptor labels being close together.)

In assay [2] the target is T1, Receptor-type tyrosine-protein kinase FLT3 (Homo sapiens, UniProt P36888).
T1 sequence (P36888 whole entry): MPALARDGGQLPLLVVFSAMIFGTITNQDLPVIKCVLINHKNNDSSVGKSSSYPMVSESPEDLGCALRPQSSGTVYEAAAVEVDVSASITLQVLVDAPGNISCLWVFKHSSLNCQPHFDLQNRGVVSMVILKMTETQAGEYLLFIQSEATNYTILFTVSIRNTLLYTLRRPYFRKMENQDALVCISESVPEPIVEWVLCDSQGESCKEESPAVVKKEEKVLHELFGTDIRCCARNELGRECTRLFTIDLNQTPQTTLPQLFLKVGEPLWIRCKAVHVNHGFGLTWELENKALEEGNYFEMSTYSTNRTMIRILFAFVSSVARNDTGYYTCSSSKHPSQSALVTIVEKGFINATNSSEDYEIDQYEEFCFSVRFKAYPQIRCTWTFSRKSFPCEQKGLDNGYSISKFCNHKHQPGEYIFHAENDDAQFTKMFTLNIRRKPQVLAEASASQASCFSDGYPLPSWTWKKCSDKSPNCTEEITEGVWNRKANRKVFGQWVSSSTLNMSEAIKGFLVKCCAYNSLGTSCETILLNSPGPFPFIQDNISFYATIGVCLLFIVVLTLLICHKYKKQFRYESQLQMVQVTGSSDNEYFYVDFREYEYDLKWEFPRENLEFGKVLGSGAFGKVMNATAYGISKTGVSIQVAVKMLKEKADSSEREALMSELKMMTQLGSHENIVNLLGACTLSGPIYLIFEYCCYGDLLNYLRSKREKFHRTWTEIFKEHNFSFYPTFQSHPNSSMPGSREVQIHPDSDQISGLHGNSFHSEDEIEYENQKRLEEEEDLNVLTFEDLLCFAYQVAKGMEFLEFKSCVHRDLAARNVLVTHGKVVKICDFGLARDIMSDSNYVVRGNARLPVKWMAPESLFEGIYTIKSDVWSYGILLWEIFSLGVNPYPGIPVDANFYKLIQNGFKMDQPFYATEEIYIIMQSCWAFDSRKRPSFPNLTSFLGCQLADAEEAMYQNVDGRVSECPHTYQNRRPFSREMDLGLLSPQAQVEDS
Kind of assay: Inhibition of FLT-3 (unknown origin) using poly(Glu,Tyr) as substrate after 30 mins by HTRF assay. The gist of the method:
(§1)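 HTRF kinase assay on plates precoated with poly(Glu,Tyr) 4:1 (20 µg/mL). ATP was added as a 10 mM solution in 50 mM HEPES pH 7.0 buffer with DTT, MgCl2, MnCl2 and 0.1% NaN3. Compounds were in 1% DMSO, and purified kinase started the reaction (30 min, 25 °C). Streptavidin-XL665/TK antibody cryptate stopped it, read at 320/615 nm. Inhibition was scaled to enzyme and no-enzyme controls; IC50 from curves.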

The target in assay [3] is Mast/stem cell growth factor receptor Kit (Homo sapiens, UniProt P10721). Put plainly: Inhibition of c-KIT (unknown origin) using poly(Glu,Tyr) as substrate after 30 mins by HTRF assay. The method, boiled down:
as §1

For assay [4], the target named is Platelet-derived growth factor receptor alpha (Homo sapiens, UniProt P16234). Put plainly: Inhibition of PDGFRalpha (unknown origin) using poly(Glu,Tyr) as substrate after 30 mins by HTRF assay. The gist of the method: as §1
Assay [5] has as its target Vascular endothelial growth factor receptor 2 (Homo sapiens, UniProt P35968). Kind of assay: Inhibition of KDR (unknown origin) using poly(Glu,Tyr) as substrate after 30 mins by HTRF assay. The gist of the method:
as §1

Assay [6] deals with Macrophage-stimulating protein receptor (Homo sapiens, UniProt Q04912). Kind of assay: Inhibition of RON (unknown origin) using poly(Glu,Tyr) as substrate after 30 mins by HTRF assay. The method, boiled down:
as §1

The test system of a further assay is MDA-MB-231. Kind of assay: Cytotoxicity against human MDA-MB-231 cells after 72 hrs by MTT assay. The class given is functional, cell-based. Particulars: MDA-MB-231, 72 h. The method, boiled down:
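Cells were grown in MEM with 10% FBS. About 4×10^3 cells per well were seeded and incubated 24 h at 37 °C in 5% CO2. Compounds were then added at set final concentrations for 72 h. MTT (final 5 µg/mL) was added for 4 h at 37 °C, and formazan was dissolved in DMSO and read at 492 nm against a 630 nm reference. Each line was tested three times; IC50 is mean ± SD.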
A general note: Tetrazolium dyes change colour on reduction, which living cells bring about.

A further assay concerns A549. Put plainly: Cytotoxicity against human A549 cells after 72 hrs by MTT assay. Particulars: A549, 72 h. The format is functional, cell-based.
Another assay deals with SMMC-7721. Put plainly: cells. To be noted: Homo sapiens, SMMC-7721, 72 h.
A further assay deals with NCI-H460. Kind of assay: cells. To be noted: Homo sapiens, NCI-H460, 72 h.
A further assay is described as follows: cells. To be noted: Homo sapiens, U-87 MG, 72 h.
For another assay, the system named is HT-29. Kind of assay: cells. To be noted: Homo sapiens, HT-29, 72 h.
In a further assay the test system is MKN-45. Kind of assay: cells. Particulars: Homo sapiens, MKN-45, 72 h.

Chain of Macrophage-stimulating protein receptor (Q04912 25-304 limits assumed): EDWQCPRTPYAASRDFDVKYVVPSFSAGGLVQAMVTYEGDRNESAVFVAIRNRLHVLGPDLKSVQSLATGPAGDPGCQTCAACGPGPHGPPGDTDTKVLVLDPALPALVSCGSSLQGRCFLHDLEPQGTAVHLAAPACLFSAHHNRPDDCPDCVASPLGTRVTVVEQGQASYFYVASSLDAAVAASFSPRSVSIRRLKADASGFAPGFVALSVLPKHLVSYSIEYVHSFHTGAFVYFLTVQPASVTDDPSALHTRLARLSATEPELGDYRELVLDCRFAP
Chain of Macrophage-stimulating protein receptor (Q04912 310-1400 limits assumed): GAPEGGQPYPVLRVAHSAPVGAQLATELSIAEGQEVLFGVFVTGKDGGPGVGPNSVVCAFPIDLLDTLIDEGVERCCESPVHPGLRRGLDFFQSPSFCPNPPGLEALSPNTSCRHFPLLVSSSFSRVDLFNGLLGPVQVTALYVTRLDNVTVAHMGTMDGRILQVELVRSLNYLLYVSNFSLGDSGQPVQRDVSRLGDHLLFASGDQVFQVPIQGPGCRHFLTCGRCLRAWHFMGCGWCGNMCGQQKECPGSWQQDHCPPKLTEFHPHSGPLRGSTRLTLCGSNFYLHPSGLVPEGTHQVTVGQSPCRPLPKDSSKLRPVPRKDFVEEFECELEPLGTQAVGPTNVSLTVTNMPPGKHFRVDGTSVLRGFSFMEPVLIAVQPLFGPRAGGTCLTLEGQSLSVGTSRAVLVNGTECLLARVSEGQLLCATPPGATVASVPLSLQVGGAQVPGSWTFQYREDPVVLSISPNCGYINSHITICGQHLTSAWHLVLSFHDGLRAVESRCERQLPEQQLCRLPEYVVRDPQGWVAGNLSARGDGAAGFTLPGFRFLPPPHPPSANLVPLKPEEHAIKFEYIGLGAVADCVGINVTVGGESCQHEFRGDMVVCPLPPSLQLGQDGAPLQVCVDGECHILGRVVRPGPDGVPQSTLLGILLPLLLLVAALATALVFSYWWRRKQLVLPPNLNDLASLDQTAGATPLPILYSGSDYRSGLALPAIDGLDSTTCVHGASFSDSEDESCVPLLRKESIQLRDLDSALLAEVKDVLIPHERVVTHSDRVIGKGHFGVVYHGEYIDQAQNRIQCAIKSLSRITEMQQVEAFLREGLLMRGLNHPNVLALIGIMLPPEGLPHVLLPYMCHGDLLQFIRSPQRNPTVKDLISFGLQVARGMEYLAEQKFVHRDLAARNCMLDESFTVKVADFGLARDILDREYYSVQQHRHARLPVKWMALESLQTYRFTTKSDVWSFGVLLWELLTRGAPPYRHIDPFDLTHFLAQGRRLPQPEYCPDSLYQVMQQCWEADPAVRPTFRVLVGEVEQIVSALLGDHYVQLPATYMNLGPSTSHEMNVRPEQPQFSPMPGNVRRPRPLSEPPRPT
Chain of Epidermal growth factor receptor (P00533 whole entry): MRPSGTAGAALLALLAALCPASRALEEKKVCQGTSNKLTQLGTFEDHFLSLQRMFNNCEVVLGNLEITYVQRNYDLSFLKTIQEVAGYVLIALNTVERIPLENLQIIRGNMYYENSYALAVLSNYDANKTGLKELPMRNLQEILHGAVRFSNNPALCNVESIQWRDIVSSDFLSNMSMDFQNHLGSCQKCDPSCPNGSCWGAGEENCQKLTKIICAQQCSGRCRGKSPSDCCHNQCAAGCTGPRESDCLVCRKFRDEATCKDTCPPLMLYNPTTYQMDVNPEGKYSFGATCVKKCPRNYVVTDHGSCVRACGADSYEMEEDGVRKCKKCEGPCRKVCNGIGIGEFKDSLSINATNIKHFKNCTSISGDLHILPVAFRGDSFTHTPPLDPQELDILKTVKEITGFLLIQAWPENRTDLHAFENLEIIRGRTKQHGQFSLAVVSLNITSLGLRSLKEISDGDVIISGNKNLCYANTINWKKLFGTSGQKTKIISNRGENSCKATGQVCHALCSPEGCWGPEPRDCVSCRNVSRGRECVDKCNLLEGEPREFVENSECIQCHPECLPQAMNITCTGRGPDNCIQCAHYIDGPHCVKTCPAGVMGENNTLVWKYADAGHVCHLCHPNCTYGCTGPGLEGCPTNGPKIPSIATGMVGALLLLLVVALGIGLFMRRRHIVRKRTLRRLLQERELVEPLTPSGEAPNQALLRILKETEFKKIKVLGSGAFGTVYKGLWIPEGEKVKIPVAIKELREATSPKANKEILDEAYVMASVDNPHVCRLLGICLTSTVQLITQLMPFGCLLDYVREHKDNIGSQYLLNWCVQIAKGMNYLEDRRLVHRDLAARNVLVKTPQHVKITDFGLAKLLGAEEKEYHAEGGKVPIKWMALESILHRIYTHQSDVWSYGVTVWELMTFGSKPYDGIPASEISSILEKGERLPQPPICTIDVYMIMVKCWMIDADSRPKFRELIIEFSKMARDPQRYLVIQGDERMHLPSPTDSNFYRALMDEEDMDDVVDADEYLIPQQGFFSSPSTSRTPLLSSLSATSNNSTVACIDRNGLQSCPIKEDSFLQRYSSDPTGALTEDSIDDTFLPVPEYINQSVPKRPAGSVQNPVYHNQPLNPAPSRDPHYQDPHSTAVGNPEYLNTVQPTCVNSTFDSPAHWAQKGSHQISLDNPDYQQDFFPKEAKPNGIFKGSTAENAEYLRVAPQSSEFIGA
Chain of Mast/stem cell growth factor receptor Kit (P10721 whole entry): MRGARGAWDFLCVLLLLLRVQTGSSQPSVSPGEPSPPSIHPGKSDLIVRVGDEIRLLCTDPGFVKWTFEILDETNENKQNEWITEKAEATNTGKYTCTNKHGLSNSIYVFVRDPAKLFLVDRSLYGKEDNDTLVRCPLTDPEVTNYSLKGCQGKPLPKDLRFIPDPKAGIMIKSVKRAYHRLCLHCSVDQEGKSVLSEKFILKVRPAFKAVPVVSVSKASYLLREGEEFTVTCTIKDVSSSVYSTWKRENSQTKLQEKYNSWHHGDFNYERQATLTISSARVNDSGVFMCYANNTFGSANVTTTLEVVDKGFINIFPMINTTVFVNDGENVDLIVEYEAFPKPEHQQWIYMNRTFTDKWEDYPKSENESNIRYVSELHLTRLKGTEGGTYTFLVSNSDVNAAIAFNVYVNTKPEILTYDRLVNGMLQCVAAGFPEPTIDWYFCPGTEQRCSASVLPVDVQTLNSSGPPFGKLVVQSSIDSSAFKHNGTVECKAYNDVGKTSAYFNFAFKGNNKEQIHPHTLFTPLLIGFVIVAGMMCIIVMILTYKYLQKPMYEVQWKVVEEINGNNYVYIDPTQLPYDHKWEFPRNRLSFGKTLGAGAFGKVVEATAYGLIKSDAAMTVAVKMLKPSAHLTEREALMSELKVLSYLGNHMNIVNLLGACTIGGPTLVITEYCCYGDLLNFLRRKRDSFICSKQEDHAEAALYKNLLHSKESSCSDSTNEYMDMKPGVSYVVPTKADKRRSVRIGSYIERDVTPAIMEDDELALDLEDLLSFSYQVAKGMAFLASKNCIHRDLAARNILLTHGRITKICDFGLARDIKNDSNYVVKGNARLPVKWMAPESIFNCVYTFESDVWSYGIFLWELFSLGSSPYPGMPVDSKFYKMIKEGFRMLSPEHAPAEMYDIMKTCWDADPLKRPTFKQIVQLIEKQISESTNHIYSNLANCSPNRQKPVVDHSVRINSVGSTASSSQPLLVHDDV
Chain of Platelet-derived growth factor receptor alpha (P16234 whole entry): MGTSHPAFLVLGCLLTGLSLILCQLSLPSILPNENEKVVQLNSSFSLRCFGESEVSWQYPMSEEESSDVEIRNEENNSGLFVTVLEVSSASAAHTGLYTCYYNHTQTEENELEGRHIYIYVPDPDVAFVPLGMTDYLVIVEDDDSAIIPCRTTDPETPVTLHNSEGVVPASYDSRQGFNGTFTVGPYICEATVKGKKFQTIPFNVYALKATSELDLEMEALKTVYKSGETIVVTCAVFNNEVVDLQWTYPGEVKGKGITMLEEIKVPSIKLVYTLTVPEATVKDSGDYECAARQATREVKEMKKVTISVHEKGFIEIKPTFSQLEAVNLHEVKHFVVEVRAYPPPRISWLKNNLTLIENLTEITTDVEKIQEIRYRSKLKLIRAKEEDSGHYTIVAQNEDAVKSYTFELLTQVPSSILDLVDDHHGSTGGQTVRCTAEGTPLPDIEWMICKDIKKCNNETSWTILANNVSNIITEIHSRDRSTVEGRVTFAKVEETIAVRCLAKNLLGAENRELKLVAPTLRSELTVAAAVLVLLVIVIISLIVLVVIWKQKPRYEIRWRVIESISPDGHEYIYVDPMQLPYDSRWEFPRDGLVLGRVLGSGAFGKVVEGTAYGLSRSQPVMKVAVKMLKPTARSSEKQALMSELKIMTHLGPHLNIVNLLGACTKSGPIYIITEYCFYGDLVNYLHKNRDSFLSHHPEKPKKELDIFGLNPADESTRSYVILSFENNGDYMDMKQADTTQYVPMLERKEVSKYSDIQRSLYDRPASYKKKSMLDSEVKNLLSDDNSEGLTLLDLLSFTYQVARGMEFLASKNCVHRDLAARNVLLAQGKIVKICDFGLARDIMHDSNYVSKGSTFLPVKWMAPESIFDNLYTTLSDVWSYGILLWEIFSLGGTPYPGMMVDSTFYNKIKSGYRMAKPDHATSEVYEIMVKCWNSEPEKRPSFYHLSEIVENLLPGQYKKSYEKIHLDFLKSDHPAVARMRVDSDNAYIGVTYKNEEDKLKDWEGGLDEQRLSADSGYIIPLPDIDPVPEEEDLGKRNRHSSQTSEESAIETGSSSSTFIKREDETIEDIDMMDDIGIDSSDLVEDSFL

Turning to `COc1cc2c(Oc3ccc(NC(=O)N/N=C/c4ccc(F)cc4F)cc3F)ccnc2cc1OCCCN1CCC(C)CC1`, the IC50 – broadly, the concentration that gives 50% inhibition – was over 100 µM in assay [1]; 0.38 µM in assay [2]; 0.23 µM in assay [3]; 0.39 µM in assay [4]; 0.69 µM in [5]; 0.0187 µM in assay [6]. Moreover, the IC50 in the assay with MDA-MB-231 is 1.1 µM; in the assay on A549 it was 0.08 µM; in the assay with SMMC-7721, 0.29 µM; with NCI-H460 it was 0.057 µM; in the assay “cells”, 0.0097 µM; in the assay on HT-29, 0.08 µM. For the same compound, the midpoint of inhibition with MKN-45, the IC50, lay at 0.51 µM.

(Values after ChEMBL document CHEMBL2417367 (Bioorg Med Chem, 2013).)
